SMILES strings stand for the structures.

This is an account of results in ChEMBL document CHEMBL1136978, “Aryl urea derivatives of spiropiperidines as NPY Y5 receptor antagonists” (Bioorg Med Chem Lett, 2009).

Common to all, as to format: ADME, organism-based
Series [1] is described as follows: Drug level in rat cerebrospinal fluid at 10 mg/kg, po after 2 hrs. Also noted: dose 10 mg/kg, route oral. Conditions: read-out: Drug uptake. In outline:
(§1)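 Single oral dose of 10 mg/kg to rats (n = 3). Plasma (µM), brain (nmol/g tissue) and CSF (µM) levels taken at 2 h post-dose.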

Series [2] is described as follows: Plasma concentration in rat at 10 mg/kg, po after 2 hrs. Details: dose 10 mg/kg, route oral. Put shortly: as §1
A further series deals with Brain. Put plainly: Drug level in rat brain at 10 mg/kg, po after 2 hrs measured per gram of tissue. The following applies: in vivo. Details: dose 10 mg/kg, route oral. Put shortly:
as §1

Series [3] is described as follows: Oral bioavailability in rat at 3 mg/kg, iv and 10 mg/kg, po. The following applies: in vivo.

In the case of `O=C1OC2(CCN(C(=O)Nc3cc(-c4ccc(Cl)cc4)no3)CC2)c2ccccc21`, the values for the concentration at 2 h in series [1] and in series [2] were under 10 nM and 1420 nM, respectively. In the series with Brain, this compound showed a Drug uptake of 1.09 nmol/g.

A word on the bioavailability: it is dose-corrected exposure relative to a reference, in per cent. A lower bioavailability goes with poor availability. As for `O=C1NC2(CCN(C(=O)Nc3cnc(-c4ccccc4)cn3)CC2)c2ccccc21`, the bioavailability in series [3] amounted to 8%. Besides, the concentration at 2 h in series [2] is 360 nM. The compound further displayed a Drug uptake in the series on Brain of 0.029 nmol/g.

The compound `O=C1Cc2ccccc2C2(CCN(C(=O)Nc3cnc(-c4ccccc4)cn3)CC2)N1` displayed a bioavailability in series [3] of 3%.

Take `O=C1OC2(CCN(C(=O)Nc3cnc(-c4ccccc4)cn3)CC2)c2ccccc21`: the concentration at 2 h in series [1] amounted to 100 nM; in series [2], 2980 nM. For the same compound, the bioavailability in series [3] is 49%. In addition, the Drug uptake in the series on Brain came to 2.92 nmol/g.

For `O=C1OC2(CCN(C(=O)Nc3ncc(-c4ccccc4)cn3)CC2)c2ccccc21`, the values for the concentration at 2 h in series [1] and in series [2] were 130 nM and 3860 nM, respectively. Also, the Drug uptake in the series on Brain amounted to 0.26 nmol/g.
